In ChEMBL document CHEMBL1770048, “Synthesis and biological evaluation of a diazepanone-based library of liposidomycins analogs as MraY inhibitors” (Eur J Med Chem, 2011):

How the values were obtained:
[1] = target: T1, Phospho-N-acetylmuramoyl-pentapeptide-transferase (Staphylococcus aureus, UniProt P0C1R8); assay: Inhibition of Staphylococcus aureus MraY after 30 mins
T1 sequence (P0C1R8 whole entry): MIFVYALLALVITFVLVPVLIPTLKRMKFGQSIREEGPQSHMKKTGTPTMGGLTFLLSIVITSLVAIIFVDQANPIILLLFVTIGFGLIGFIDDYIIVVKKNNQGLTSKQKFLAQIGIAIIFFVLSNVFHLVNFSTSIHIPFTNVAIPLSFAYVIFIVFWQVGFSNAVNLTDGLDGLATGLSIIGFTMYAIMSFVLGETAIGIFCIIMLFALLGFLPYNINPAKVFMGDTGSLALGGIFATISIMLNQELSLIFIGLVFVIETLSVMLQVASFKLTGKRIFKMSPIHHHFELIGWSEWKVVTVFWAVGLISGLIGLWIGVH
Outline: (§1)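 Started with enzyme, 30 min at 37 °C with shaking, stopped at 100 °C for 1 min. Lipid I separated from substrate by silica TLC (2-propanol/NH₄OH/water 6:3:1), spots quantified by radioactivity scanning. Residual activity relative to no-inhibitor control; IC50 from 7 inhibitor concentrations.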

[2] = Inhibition of Staphylococcus aureus MurG after 30 mins
Outline: (§2)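 MurG reaction in 12.5 μl: 200 mM Tris-HCl pH 7.5, 10 mM MgCl₂, 16 μM UDP-[¹⁴C]GlcNAc, 16 μM lipid I analog, 30% (v/v) DMSO (final) plus MurG. Run 30 min at 37 °C, stopped by 3 min boiling, lyophilized, redissolved in 2-propanol/NH₄OH/water (6:3:1). Lipid II resolved by silica TLC in the same solvent and counted by radioactivity scanning. Residual activity versus no-inhibitor control; IC50 from 7 concentrations.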

Staphylococcus aureus [3] = assay: Inhibition of Staphylococcus aureus MurG assessed as residual activity of enzyme at 1 mM after 30 mins; outline: as §2
Staphylococcus aureus [4] = assay: Inhibition of Staphylococcus aureus MurG assessed as residual activity of enzyme at 2 mM after 30 mins; outline: as §2
[5] = target: T2, Phospho-N-acetylmuramoyl-pentapeptide-transferase (Staphylococcus aureus) (UniProt P0C1R8); assay: Inhibition of Staphylococcus aureus MraY assessed as residual activity of enzyme at 1 mM after 30 mins; outline: as §1
T2 sequence (whole entry): T1 sequence (P0C1R8 whole entry)

[6] = target: T2, Phospho-N-acetylmuramoyl-pentapeptide-transferase (Staphylococcus aureus); assay: Inhibition of Staphylococcus aureus MraY assessed as residual activity of enzyme at 2 mM after 30 mins; conditions: 1 mM, in the assay text read “at 1 mM” for “at 2 mM”; outline: as §1

Compound	IC50 [1]	IC50 [2]	Activity (Staphylococcus aureus [4])	further results
CCCCCCCCCCCCCCCC(=O)O[C@H]1CN(C)[C@@H](CO)C(=O)N[C@@H]1CO	1740 µM			
CC(C)(C)[Si](OC[C@H]1NC(=O)[C@H](COCc2ccccc2)N(CCCCCn2ccc(=O)[nH]c2=O)C[C@@H]1O)(c1ccccc1)c1ccccc1	1600 µM			Activity (Staphylococcus aureus [3]): 100%
CCCCCCCCCCCCCCCC(=O)O[C@H]1CN(CCCCCn2ccc(=O)[nH]c2=O)[C@@H](CO[C@@H]2O[C@H](CN)[C@@H](O)[C@H]2O)C(=O)N[C@@H]1CO[C@@H]1O[C@H](CN)[C@@H](O)[C@H]1O	2800 µM	130 µM		
CCCCCCCCCCCCCCCC(=O)O[C@H]1CN(C)[C@@H](CO[C@@H]2O[C@H](CN)[C@H]3OC(CC)(CC)O[C@@H]23)C(=O)N[C@@H]1CO[Si](c1ccccc1)(c1ccccc1)C(C)(C)C	1000 µM			
CCCCCCCCCCCCCCCC(=O)O[C@H]1CN(C)[C@@H](CO[C@@H]2O[C@H](CN)[C@@H](O)[C@H]2O)C(=O)N[C@@H]1CO			100%	Activity [5]: 75%
CCCCCCCCCCCCCCCC(=O)O[C@H]1CN(CCCCCn2ccc(=O)[nH]c2=O)[C@@H](CO[C@@H]2O[C@H](CN)[C@H]3OC(CC)(CC)O[C@@H]23)C(=O)N[C@@H]1CO[Si](c1ccccc1)(c1ccccc1)C(C)(C)C	620 µM	110 µM		
CCCCCCCCCCCCCCCC(=O)O[C@H]1CN(CCCCCn2ccc(=O)[nH]c2=O)[C@@H](CO[C@@H]2O[C@H](CN=[N+]=[N-])[C@H]3OC(CC)(CC)O[C@@H]23)C(=O)N[C@@H]1CO[C@@H]1O[C@H](CN=[N+]=[N-])[C@H]2OC(CC)(CC)O[C@@H]12	420 µM		87%	
CCCCCCCCCCCCCCCC(=O)O[C@H]1CN(C)[C@@H](CO[C@@H]2O[C@H](CN)[C@@H](O)[C@H]2O)C(=O)N[C@@H]1CO[Si](c1ccccc1)(c1ccccc1)C(C)(C)C		150 µM		Activity [6]: 66%
CCCCCCCCCCCCCCCC(=O)O[C@H]1CN(CCCCCn2ccc(=O)[nH]c2=O)[C@@H](COCc2ccccc2)C(=O)N[C@@H]1CO[Si](c1ccccc1)(c1ccccc1)C(C)(C)C	1400 µM		100%	

Continued, in another order:

IC50 [1]	IC50 [2]	Activity (Staphylococcus aureus [4])	Compound	further results
310 µM	100 µM		CCCCCCCCCCCCCCCC(=O)O[C@H]1CN(CCCCCn2ccc(=O)[nH]c2=O)[C@@H](CO[C@@H]2O[C@H](CN)[C@H]3OC(CC)(CC)O[C@@H]23)C(=O)N[C@@H]1CO[C@@H]1O[C@H](CN)[C@H]2OC(CC)(CC)O[C@@H]12	
120 µM	185 µM		CCCCCCCCCCCCCCCC(=O)O[C@H]1CN(CCCCCn2ccc(=O)[nH]c2=O)[C@@H](CO[C@@H]2O[C@H](CN)[C@@H](O)[C@H]2O)C(=O)N[C@@H]1CO[Si](c1ccccc1)(c1ccccc1)C(C)(C)C	
380 µM		66%	CCCCCCCCCCCCCCCC(=O)O[C@H]1CN(CCCCCn2ccc(=O)[nH]c2=O)[C@@H](CO)C(=O)N[C@@H]1CO[Si](c1ccccc1)(c1ccccc1)C(C)(C)C	
220 µM	530 µM		CCCCCCCCCCCCCCCC(=O)O[C@H]1CN(CCCCCn2ccc(=O)[nH]c2=O)[C@@H](CO[C@@H]2O[C@H](CN)[C@@H](O)[C@H]2O)C(=O)N[C@@H]1CO	
270 µM		100%	CCCCCCCCCCCCCCCC(=O)O[C@H]1CN(CCCCCn2ccc(=O)[nH]c2=O)[C@@H](CO)C(=O)N[C@@H]1CO	
190 µM		100%	CCCCCCCCCCCCCCCC(=O)O[C@H]1CN(CCCCCn2ccc(=O)[nH]c2=O)[C@@H](CO[C@@H]2O[C@H](CN=[N+]=[N-])[C@H]3OC(CC)(CC)O[C@@H]23)C(=O)N[C@@H]1CO[Si](c1ccccc1)(c1ccccc1)C(C)(C)C	
